Test results from ChEMBL document CHEMBL4613327, “Sulfonamide Inhibitors of Human Carbonic Anhydrases Designed through a Three-Tails Approach: Improving Ligand/Isoform Matching and Selectivity of Action” (J Med Chem, 2020).

Each compound was assayed against Carbonic anhydrase 1 (Homo sapiens, UniProt P00915) (assay: Inhibition of human CA1 preincubated for 15 mins by stopped-flow CO2 hydration kinetic assay based Cheng-Prusoff equation analysis).
Sequence of Carbonic anhydrase 1 (P00915 whole entry): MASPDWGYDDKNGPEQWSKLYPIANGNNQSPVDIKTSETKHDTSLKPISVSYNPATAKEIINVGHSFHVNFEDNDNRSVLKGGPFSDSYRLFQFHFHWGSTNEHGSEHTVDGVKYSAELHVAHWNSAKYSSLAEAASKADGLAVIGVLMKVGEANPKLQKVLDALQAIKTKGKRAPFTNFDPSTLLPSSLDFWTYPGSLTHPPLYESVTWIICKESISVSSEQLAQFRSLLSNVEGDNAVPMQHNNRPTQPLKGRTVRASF
`NS(=O)(=O)c1ccc(CCN(Cc2ccc(F)cc2)C(=O)CN(CCC(=O)O)CCc2ccccc2)cc1` gave a Ki of 0.0958 µM. Compound `N#CCCN(CCc1ccccc1)CC(=O)N(CCC#N)CCc1ccc(S(N)(=O)=O)cc1` has a Ki of 0.0616 µM. Compound `NS(=O)(=O)c1ccc(CCN(Cc2ccco2)C(=O)CN(CCC(=O)O)CCc2ccccc2)cc1` has a Ki of 0.0795 µM. With `CCCCCCCCN(CCCCCCCC)CC(=O)N(CCc1ccc(S(N)(=O)=O)cc1)Cc1ccccc1` the Ki was 0.947 µM. `CCCCCCN(CCCCCC)CCC(=O)N(CCc1ccc(S(N)(=O)=O)cc1)Cc1ccco1` gave a Ki of 0.22 µM. Work on `CCCCCCN(CCCCCC)CC(=O)N(CCc1ccc(S(N)(=O)=O)cc1)Cc1ccccc1` yielded a Ki of 0.879 µM.

These compounds were tested against Carbonic anhydrase 2 (Homo sapiens, UniProt P00918) (assay: Inhibition of human CA2 preincubated for 15 mins by stopped-flow CO2 hydration kinetic assay based Cheng-Prusoff equation analysis).
`NS(=O)(=O)c1ccc(CCN(Cc2ccc(F)cc2)C(=O)CN(CCC(=O)O)CCc2ccccc2)cc1` gave a Ki of 0.0235 µM. With `N#CCCN(CCc1ccccc1)CC(=O)N(CCC#N)CCc1ccc(S(N)(=O)=O)cc1` the Ki was 0.0007 µM. Compound `NS(=O)(=O)c1ccc(CCN(Cc2ccco2)C(=O)CN(CCC(=O)O)CCc2ccccc2)cc1` has a Ki of 0.0024 µM. `CCCCCCCCN(CCCCCCCC)CC(=O)N(CCc1ccc(S(N)(=O)=O)cc1)Cc1ccccc1` showed a Ki of 0.844 µM. `CCCCCCN(CCCCCC)CCC(=O)N(CCc1ccc(S(N)(=O)=O)cc1)Cc1ccco1` was tested, and the Ki was 0.0604 µM. For `CCCCCCN(CCCCCC)CC(=O)N(CCc1ccc(S(N)(=O)=O)cc1)Cc1ccccc1`, the Ki was 0.237 µM.

What follows are compounds tested against Carbonic anhydrase 4 (Homo sapiens, UniProt P22748) (assay: Inhibition of human CA4 preincubated for 15 mins by stopped-flow CO2 hydration kinetic assay based Cheng-Prusoff equation analysis).
Sequence of Carbonic anhydrase 4 (P22748 whole entry): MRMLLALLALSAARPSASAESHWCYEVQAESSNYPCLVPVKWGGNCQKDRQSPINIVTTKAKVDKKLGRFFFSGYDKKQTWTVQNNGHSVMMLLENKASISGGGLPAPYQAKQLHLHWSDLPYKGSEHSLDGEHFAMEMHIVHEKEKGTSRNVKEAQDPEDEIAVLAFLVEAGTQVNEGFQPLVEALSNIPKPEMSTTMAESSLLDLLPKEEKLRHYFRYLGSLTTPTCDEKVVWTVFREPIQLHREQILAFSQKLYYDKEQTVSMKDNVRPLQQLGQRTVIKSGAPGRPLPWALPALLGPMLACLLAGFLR
`NS(=O)(=O)c1ccc(CCN(Cc2ccc(F)cc2)C(=O)CN(CCC(=O)O)CCc2ccccc2)cc1` was tested, and the Ki was 0.419 µM. In the case of `N#CCCN(CCc1ccccc1)CC(=O)N(CCC#N)CCc1ccc(S(N)(=O)=O)cc1`, the Ki is reported as 0.727 µM. Compound `NS(=O)(=O)c1ccc(CCN(Cc2ccco2)C(=O)CN(CCC(=O)O)CCc2ccccc2)cc1` has a Ki of 0.335 µM. In the case of `CCCCCCCCN(CCCCCCCC)CC(=O)N(CCc1ccc(S(N)(=O)=O)cc1)Cc1ccccc1`, the Ki is reported as greater than 10 µM. Compound `CCCCCCN(CCCCCC)CCC(=O)N(CCc1ccc(S(N)(=O)=O)cc1)Cc1ccco1` has a Ki of 3.15 µM. In the case of `CCCCCCN(CCCCCC)CC(=O)N(CCc1ccc(S(N)(=O)=O)cc1)Cc1ccccc1`, the Ki is reported as greater than 10 µM.

What follows are compounds tested against Carbonic anhydrase 12 (Homo sapiens, UniProt O43570) (assay: Inhibition of human CA12 preincubated for 15 mins by stopped-flow CO2 hydration kinetic assay based Cheng-Prusoff equation analysis).
Sequence of Carbonic anhydrase 12 (O43570 whole entry): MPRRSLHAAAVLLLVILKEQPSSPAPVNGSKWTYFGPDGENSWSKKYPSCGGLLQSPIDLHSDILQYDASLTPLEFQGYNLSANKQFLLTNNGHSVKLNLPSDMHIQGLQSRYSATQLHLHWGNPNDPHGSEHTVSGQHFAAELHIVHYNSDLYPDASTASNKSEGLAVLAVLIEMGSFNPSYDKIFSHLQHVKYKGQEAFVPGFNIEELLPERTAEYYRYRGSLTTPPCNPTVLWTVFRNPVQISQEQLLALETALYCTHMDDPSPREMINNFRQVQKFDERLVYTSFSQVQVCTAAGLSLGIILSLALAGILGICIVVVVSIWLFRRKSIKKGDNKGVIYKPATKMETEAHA
In the case of `NS(=O)(=O)c1ccc(CCN(Cc2ccc(F)cc2)C(=O)CN(CCC(=O)O)CCc2ccccc2)cc1`, the Ki is reported as 0.0088 µM. Compound `N#CCCN(CCc1ccccc1)CC(=O)N(CCC#N)CCc1ccc(S(N)(=O)=O)cc1` has a Ki of 0.0089 µM. Compound `NS(=O)(=O)c1ccc(CCN(Cc2ccco2)C(=O)CN(CCC(=O)O)CCc2ccccc2)cc1` has a Ki of 0.0071 µM. `CCCCCCCCN(CCCCCCCC)CC(=O)N(CCc1ccc(S(N)(=O)=O)cc1)Cc1ccccc1` was tested, and the Ki was 0.0994 µM. `CCCCCCN(CCCCCC)CCC(=O)N(CCc1ccc(S(N)(=O)=O)cc1)Cc1ccco1` was tested, and the Ki was 0.0097 µM. `CCCCCCN(CCCCCC)CC(=O)N(CCc1ccc(S(N)(=O)=O)cc1)Cc1ccccc1` gave a Ki of 0.0928 µM.

Each compound was assayed on Oryctolagus cuniculus (assay: (§1) Suppression of hypertonic saline solution-induced increase in intraocular pressure in New Zealand rabbit model of glaucoma assessed as reduction in intraocular pressure dosed as 1% eye drops formulation via direct instillation into eye conjunctive pocket measured after 30 mins post dose relative to untreated control).
Format: functional
Work on `NS(=O)(=O)c1ccc(CCN(Cc2ccc(F)cc2)C(=O)CN(CCC(=O)O)CCc2ccccc2)cc1` yielded an Activity of 1.3 mmHg. For `N#CCCN(CCc1ccccc1)CC(=O)N(CCC#N)CCc1ccc(S(N)(=O)=O)cc1`, the Activity was 1 mmHg. Work on `CCN[C@H]1C[C@H](C)S(=O)(=O)c2sc(S(N)(=O)=O)cc21.Cl` [DORZOLAMIDE HYDROCHLORIDE] yielded an Activity of 1 mmHg.

The compounds below were run on Oryctolagus cuniculus (assay: as §1, with “60” for “30”).
Format: functional
In the case of `NS(=O)(=O)c1ccc(CCN(Cc2ccc(F)cc2)C(=O)CN(CCC(=O)O)CCc2ccccc2)cc1`, the Activity is reported as 4.8 mmHg. In the case of `N#CCCN(CCc1ccccc1)CC(=O)N(CCC#N)CCc1ccc(S(N)(=O)=O)cc1`, the Activity is reported as 3 mmHg. For `CCN[C@H]1C[C@H](C)S(=O)(=O)c2sc(S(N)(=O)=O)cc21.Cl` [DORZOLAMIDE HYDROCHLORIDE], the Activity was 5.4 mmHg. Compound `NS(=O)(=O)c1ccc(CCN(Cc2ccco2)C(=O)CN(CCC(=O)O)CCc2ccccc2)cc1` has an Activity of 3.3 mmHg.

What follows are compounds tested on Oryctolagus cuniculus (assay: as §1, with “120” for “30”).
Format: functional
`NS(=O)(=O)c1ccc(CCN(Cc2ccc(F)cc2)C(=O)CN(CCC(=O)O)CCc2ccccc2)cc1` gave an Activity of 3.2 mmHg. Compound `N#CCCN(CCc1ccccc1)CC(=O)N(CCC#N)CCc1ccc(S(N)(=O)=O)cc1` has an Activity of 0.3 mmHg. For `CCN[C@H]1C[C@H](C)S(=O)(=O)c2sc(S(N)(=O)=O)cc21.Cl` [DORZOLAMIDE HYDROCHLORIDE], the Activity was 2.8 mmHg. Work on `NS(=O)(=O)c1ccc(CCN(Cc2ccco2)C(=O)CN(CCC(=O)O)CCc2ccccc2)cc1` yielded an Activity of 1 mmHg.

The compounds below were run on Oryctolagus cuniculus (assay: as §1, with “240” for “30”).
Format: functional
Compound `NS(=O)(=O)c1ccc(CCN(Cc2ccc(F)cc2)C(=O)CN(CCC(=O)O)CCc2ccccc2)cc1` has an Activity of 2.4 mmHg. Compound `CCN[C@H]1C[C@H](C)S(=O)(=O)c2sc(S(N)(=O)=O)cc21.Cl` [DORZOLAMIDE HYDROCHLORIDE] has an Activity of 3 mmHg. `NS(=O)(=O)c1ccc(CCN(Cc2ccco2)C(=O)CN(CCC(=O)O)CCc2ccccc2)cc1` showed an Activity of 1.2 mmHg.

Organism: Homo sapiens
Assay: Selectivity index, ratio of Ki for inhibition of human CA1 to Ki for inhibition of human CA2
In short: (§2)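 Ratio of Ki values. Each Ki came from stopped-flow CA-catalysed CO2 hydration with recombinant in-house hCA isoforms, phenol red 0.2 mM read at 557 nm, 20 mM Hepes pH 7.5, 20 mM Na2SO4, and CO2 1.7–17 mM. Inhibitor and enzyme were preincubated 15 min at room temperature. Initial rates, less the uncatalysed rate, were fit by nonlinear least squares with Cheng–Prusoff. Mean of ≥3 determinations.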
`NS(=O)(=O)c1ccc(CCN(Cc2ccc(F)cc2)C(=O)CN(CCC(=O)O)CCc2ccccc2)cc1` showed a Ratio Ki of 4.1. For `N#CCCN(CCc1ccccc1)CC(=O)N(CCC#N)CCc1ccc(S(N)(=O)=O)cc1`, the Ratio Ki was 88. In the case of `NS(=O)(=O)c1ccc(CCN(Cc2ccco2)C(=O)CN(CCC(=O)O)CCc2ccccc2)cc1`, the Ratio Ki is reported as 33.1. With `CCCCCCCCN(CCCCCCCC)CC(=O)N(CCc1ccc(S(N)(=O)=O)cc1)Cc1ccccc1` the Ratio Ki was 1.1. Work on `CCCCCCN(CCCCCC)CCC(=O)N(CCc1ccc(S(N)(=O)=O)cc1)Cc1ccco1` yielded a Ratio Ki of 3.6. `CCCCCCN(CCCCCC)CC(=O)N(CCc1ccc(S(N)(=O)=O)cc1)Cc1ccccc1` gave a Ratio Ki of 3.7.

Organism: Homo sapiens
Assay: Selectivity index, ratio of Ki for inhibition of human CA1 to Ki for inhibition of human CA4
In short: as §2
`NS(=O)(=O)c1ccc(CCN(Cc2ccc(F)cc2)C(=O)CN(CCC(=O)O)CCc2ccccc2)cc1` gave a Ratio Ki of 0.2. Work on `N#CCCN(CCc1ccccc1)CC(=O)N(CCC#N)CCc1ccc(S(N)(=O)=O)cc1` yielded a Ratio Ki of 0.08. For `NS(=O)(=O)c1ccc(CCN(Cc2ccco2)C(=O)CN(CCC(=O)O)CCc2ccccc2)cc1`, the Ratio Ki was 0.2. `CCCCCCCCN(CCCCCCCC)CC(=O)N(CCc1ccc(S(N)(=O)=O)cc1)Cc1ccccc1` was tested, and the Ratio Ki was less than 0.09. In the case of `CCCCCCN(CCCCCC)CCC(=O)N(CCc1ccc(S(N)(=O)=O)cc1)Cc1ccco1`, the Ratio Ki is reported as 0.07. `CCCCCCN(CCCCCC)CC(=O)N(CCc1ccc(S(N)(=O)=O)cc1)Cc1ccccc1` showed a Ratio Ki of less than 0.09.

Organism: Homo sapiens
Assay: Selectivity index, ratio of Ki for inhibition of human CA2 to Ki for inhibition of human CA4
In short: as §2
Work on `NS(=O)(=O)c1ccc(CCN(Cc2ccc(F)cc2)C(=O)CN(CCC(=O)O)CCc2ccccc2)cc1` yielded a Ratio Ki of 0.06. Compound `N#CCCN(CCc1ccccc1)CC(=O)N(CCC#N)CCc1ccc(S(N)(=O)=O)cc1` has a Ratio Ki of 0.001. `NS(=O)(=O)c1ccc(CCN(Cc2ccco2)C(=O)CN(CCC(=O)O)CCc2ccccc2)cc1` gave a Ratio Ki of 0.007. `CCCCCCCCN(CCCCCCCC)CC(=O)N(CCc1ccc(S(N)(=O)=O)cc1)Cc1ccccc1` showed a Ratio Ki of less than 0.08. With `CCCCCCN(CCCCCC)CCC(=O)N(CCc1ccc(S(N)(=O)=O)cc1)Cc1ccco1` the Ratio Ki was 0.02. `CCCCCCN(CCCCCC)CC(=O)N(CCc1ccc(S(N)(=O)=O)cc1)Cc1ccccc1` gave a Ratio Ki of less than 0.02.

Organism: Homo sapiens
Assay: Selectivity index, ratio of Ki for inhibition of human CA1 to Ki for inhibition of human CA12
In short: as §2
`NS(=O)(=O)c1ccc(CCN(Cc2ccc(F)cc2)C(=O)CN(CCC(=O)O)CCc2ccccc2)cc1` showed a Ratio Ki of 10.9. `N#CCCN(CCc1ccccc1)CC(=O)N(CCC#N)CCc1ccc(S(N)(=O)=O)cc1` was tested, and the Ratio Ki was 6.9. Compound `NS(=O)(=O)c1ccc(CCN(Cc2ccco2)C(=O)CN(CCC(=O)O)CCc2ccccc2)cc1` has a Ratio Ki of 11.2. `CCCCCCCCN(CCCCCCCC)CC(=O)N(CCc1ccc(S(N)(=O)=O)cc1)Cc1ccccc1` showed a Ratio Ki of 9.5. `CCCCCCN(CCCCCC)CCC(=O)N(CCc1ccc(S(N)(=O)=O)cc1)Cc1ccco1` was tested, and the Ratio Ki was 22.7. With `CCCCCCN(CCCCCC)CC(=O)N(CCc1ccc(S(N)(=O)=O)cc1)Cc1ccccc1` the Ratio Ki was 9.5.

Organism: Homo sapiens
Assay: Selectivity index, ratio of Ki for inhibition of human CA2 to Ki for inhibition of human CA12
In short: as §2
`NS(=O)(=O)c1ccc(CCN(Cc2ccc(F)cc2)C(=O)CN(CCC(=O)O)CCc2ccccc2)cc1` gave a Ratio Ki of 2.7. `N#CCCN(CCc1ccccc1)CC(=O)N(CCC#N)CCc1ccc(S(N)(=O)=O)cc1` gave a Ratio Ki of 0.08. `NS(=O)(=O)c1ccc(CCN(Cc2ccco2)C(=O)CN(CCC(=O)O)CCc2ccccc2)cc1` showed a Ratio Ki of 0.3. `CCCCCCCCN(CCCCCCCC)CC(=O)N(CCc1ccc(S(N)(=O)=O)cc1)Cc1ccccc1` showed a Ratio Ki of 8.5. For `CCCCCCN(CCCCCC)CCC(=O)N(CCc1ccc(S(N)(=O)=O)cc1)Cc1ccco1`, the Ratio Ki was 6.2. `CCCCCCN(CCCCCC)CC(=O)N(CCc1ccc(S(N)(=O)=O)cc1)Cc1ccccc1` was tested, and the Ratio Ki was 2.5.

Organism: Homo sapiens
Assay: Selectivity index, ratio of Ki for inhibition of human CA4 to Ki for inhibition of human CA12
In short: as §2
Work on `NS(=O)(=O)c1ccc(CCN(Cc2ccc(F)cc2)C(=O)CN(CCC(=O)O)CCc2ccccc2)cc1` yielded a Ratio Ki of 47.6. `N#CCCN(CCc1ccccc1)CC(=O)N(CCC#N)CCc1ccc(S(N)(=O)=O)cc1` showed a Ratio Ki of 81.6. Work on `NS(=O)(=O)c1ccc(CCN(Cc2ccco2)C(=O)CN(CCC(=O)O)CCc2ccccc2)cc1` yielded a Ratio Ki of 47.3. With `CCCCCCCCN(CCCCCCCC)CC(=O)N(CCc1ccc(S(N)(=O)=O)cc1)Cc1ccccc1` the Ratio Ki was greater than 101. Work on `CCCCCCN(CCCCCC)CCC(=O)N(CCc1ccc(S(N)(=O)=O)cc1)Cc1ccco1` yielded a Ratio Ki of 325. Compound `CCCCCCN(CCCCCC)CC(=O)N(CCc1ccc(S(N)(=O)=O)cc1)Cc1ccccc1` has a Ratio Ki greater than 108.
